Published values of several laboratories.
Compare with care: the assays were run in different laboratories. Values after ≈ are worked out from the molar mass of the structure shown.

`Cn1nc2c(=O)n(C3CC3)nc(C3CC3)c2c1Cc1ccc(C(F)(F)F)c(F)c1` gave a kinetic solubility of 6.3 to 12.5 µM (≈ 2.56 to 5.08 µg/mL) (nephelometry; aqueous buffer; 30 min, pH 6.5).
With `CCCCC(CC)CNC(=N)NC(=N)NCCCCCCNC(=N)NC(=N)NCC(CC)CCCC` (centres unmarked) the Papp A→B was under 0.07 ×10⁻⁶ cm/s (Caco-2; 5 µM, 2 h).
For `CC(C)C[C@H](NC(=O)[C@@H]1COCCCCCC(=O)NCC(=O)N2CCC[C@H]2C(=O)N1)C(=O)[C@@]1(C)CO1`, the Papp B→A was 7.25 ×10⁻⁶ cm/s (Caco-2; 10 µM, 2 h, pH 7.4).
The bioavailability of `Cn1cncc1[C@@](N)(c1ccc(Cl)cc1)c1ccc2c(c1)c(-c1cccc(Cl)c1)cc(=O)n2C` is reported as 65% (beagle dog, plasma; oral, 10 mg/kg, single dose).
`C[C@H]1COC2=C1C(=O)C(=O)c1c2ccc2c1CCCC2(C)C` has a thermodynamic solubility of 15.8 µg/mL (PBS; 24 h, pH 4, 25 °C).
For `CC1(F)CN(C(=O)Cn2c(=O)c(C(=O)NCc3ccc(Cl)cc3)cc3nc(N4CCNC4=O)cnc32)C1`, the thermodynamic solubility was under 1.56 µM (aqueous buffer; 24 h, pH 7.4, 37 °C).
`CO[C@]1(C(=O)N[C@@H](C)c2ccc(-n3cc(F)cn3)nc2)CC[C@H](c2nc(C)cc(Nc3cc(C)[nH]n3)n2)CC1` has a pKa of 6.71.
For `Cn1cncc1[C@@](N)(c1ccc(Cl)cc1)c1ccc2c(c1)c(-c1cccc(Cl)c1)cc(=O)n2C`, the solubility was 14.1 µg/mL (≈ 28.8 µM) (FaSSIF; pH 6.5, 37 °C).
`CC[C@@](O)(c1ccc(C(F)(F)F)c(C#N)c1)c1c2ccn(C3CC3)c(=O)c2nn1C` gave a kinetic solubility of 20 to 40 µM (≈ 8.33 to 16.7 µg/mL) (nephelometry; aqueous buffer; 30 min, pH 6.5).
`CC(C)NCC(O)COc1cccc2ccccc12` (centres unmarked) gave a Papp A→B of 18.4 ×10⁻⁶ cm/s (Caco-2; 5 µM, 2 h).
`CCn1cc(Cl)c2c(Cc3ccc(N4CCCCC4)nc3)n(C)nc2c1=O` has a kinetic solubility of 40 to 80 µM (≈ 15.4 to 30.9 µg/mL) (nephelometry; aqueous buffer; 30 min, pH 6.5).
With `CN1CCN(c2cnc3c(cc(C(=O)NCc4ccc(Cl)cc4)c(=O)n3CC(=O)N3CC(C)(F)C3)n2)C1=O` the thermodynamic solubility was under 1.56 µM (aqueous buffer; 24 h, pH 7.4, 37 °C).
With `Cn1nc2c(=O)n(C3CC3)ncc2c1[C@](O)(c1ccc(C(F)(F)F)c(Cl)c1)C(F)(F)F` the kinetic solubility was 5 to 10 µM (≈ 2.33 to 4.67 µg/mL) (nephelometry; aqueous buffer; 30 min, pH 6.5).
`Cc1c(C(=O)O)ccc2c3n(nc12)[C@@H]1[C@H](C3)N(CC2CC2)[C@@]2(C(=O)Nc3cc(Cl)ccc32)[C@H]1c1cccc(Cl)c1F` gave a bioavailability of 109% (male dog, plasma; oral, 2 mg/kg).
